Assay results as given in ChEMBL document CHEMBL3877267, “Synthesis, biological evaluation and molecular modeling of 1-oxa-4-thiaspiro- and 1,4-dithiaspiro[4.5]decane derivatives as potent and selective 5-HT1A receptor agonists” (Eur J Med Chem, 2017).
Calls of active or inactive are those of the source. The calls are words filed in the database; no cut-off is given here.

Assays:
[1] = molecular target: T1, Alpha-1B adrenergic receptor (Homo sapiens, UniProt P35368); assay: Displacement of [3H]prazosin from recombinant human alpha1b adrenergic receptor expressed in CHO cell membranes after 30 mins by TopCount liquid scintillation counting method
T1 sequence (P35368 whole entry): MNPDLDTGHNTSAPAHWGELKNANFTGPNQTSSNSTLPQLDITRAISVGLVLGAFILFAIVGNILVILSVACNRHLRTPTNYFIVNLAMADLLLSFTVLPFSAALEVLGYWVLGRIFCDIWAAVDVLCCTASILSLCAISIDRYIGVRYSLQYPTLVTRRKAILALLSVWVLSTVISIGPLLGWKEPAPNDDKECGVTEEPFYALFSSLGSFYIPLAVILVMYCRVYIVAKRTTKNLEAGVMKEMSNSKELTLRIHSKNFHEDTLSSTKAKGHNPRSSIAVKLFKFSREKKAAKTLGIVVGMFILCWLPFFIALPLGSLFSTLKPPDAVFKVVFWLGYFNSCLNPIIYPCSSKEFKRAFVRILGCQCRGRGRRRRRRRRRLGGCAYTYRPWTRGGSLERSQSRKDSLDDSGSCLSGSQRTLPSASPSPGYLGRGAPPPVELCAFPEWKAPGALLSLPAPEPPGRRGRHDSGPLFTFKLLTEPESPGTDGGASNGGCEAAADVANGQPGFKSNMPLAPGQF
Procedure, shortened: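 Membranes from CHO cells stably expressing each human α1 subtype (70 µg protein), incubated in 50 mM Tris pH 7.4 with 0.1–0.4 nM [3H]prazosin and competitor (1 pM–1 µM) for 30 min at 25 °C. Nonspecific binding defined with 10 µM tamsulosin. Filtration and scintillation counting. Ki by Cheng–Prusoff; pKi mean of 2–3 experiments in duplicate.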

[2] = molecular target: T2, Alpha-1A adrenergic receptor (Homo sapiens, UniProt P35348); assay: Displacement of [3H]prazosin from recombinant human alpha1a adrenergic receptor expressed in CHO cell membranes after 30 mins by TopCount liquid scintillation counting method
T2 sequence (P35348 whole entry): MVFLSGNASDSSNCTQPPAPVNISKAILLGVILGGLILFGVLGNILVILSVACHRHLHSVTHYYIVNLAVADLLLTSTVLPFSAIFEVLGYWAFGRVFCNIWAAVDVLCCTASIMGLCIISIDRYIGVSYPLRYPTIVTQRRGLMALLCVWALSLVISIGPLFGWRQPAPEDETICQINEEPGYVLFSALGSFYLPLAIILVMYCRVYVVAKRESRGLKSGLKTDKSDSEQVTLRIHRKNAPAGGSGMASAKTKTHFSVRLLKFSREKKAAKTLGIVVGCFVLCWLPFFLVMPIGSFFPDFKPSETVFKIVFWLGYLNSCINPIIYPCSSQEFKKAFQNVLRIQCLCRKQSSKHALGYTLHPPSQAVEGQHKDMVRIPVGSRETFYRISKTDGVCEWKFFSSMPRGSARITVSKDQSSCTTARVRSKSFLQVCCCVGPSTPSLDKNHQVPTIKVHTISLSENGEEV
Procedure, shortened: (§1)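 Membranes from CHO cells stably expressing each human α1 subtype (70 µg protein), incubated in 50 mM Tris pH 7.4 with 0.1–0.4 nM [3H]prazosin and competitor (1 pM–1 µM) for 30 min at 25 °C. Nonspecific binding defined with 10 µM tamsulosin. Filtration and scintillation counting.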

[3] = molecular target: T3, Alpha-1D adrenergic receptor (Homo sapiens, UniProt P25100); assay: Displacement of [3H]prazosin from recombinant human alpha1d adrenergic receptor expressed in CHO cell membranes after 30 mins by TopCount liquid scintillation counting method; procedure, shortened: as §1
T3 sequence (P25100 whole entry): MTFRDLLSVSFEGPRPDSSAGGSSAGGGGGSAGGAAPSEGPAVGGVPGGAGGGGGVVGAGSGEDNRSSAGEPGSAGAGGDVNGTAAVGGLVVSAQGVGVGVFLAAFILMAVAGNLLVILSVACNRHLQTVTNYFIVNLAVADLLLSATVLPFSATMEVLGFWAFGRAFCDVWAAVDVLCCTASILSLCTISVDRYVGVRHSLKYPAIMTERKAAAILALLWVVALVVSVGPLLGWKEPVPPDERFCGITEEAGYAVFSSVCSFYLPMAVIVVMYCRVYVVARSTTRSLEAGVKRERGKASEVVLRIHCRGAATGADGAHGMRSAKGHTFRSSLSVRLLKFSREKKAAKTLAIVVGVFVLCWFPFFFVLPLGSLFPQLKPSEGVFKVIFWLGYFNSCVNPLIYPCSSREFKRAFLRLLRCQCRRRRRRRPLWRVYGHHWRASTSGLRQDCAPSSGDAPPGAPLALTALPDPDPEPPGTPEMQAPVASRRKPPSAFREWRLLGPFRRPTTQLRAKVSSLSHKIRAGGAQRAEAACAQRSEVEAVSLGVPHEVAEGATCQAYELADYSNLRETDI

[4] = molecular target: T4, 5-hydroxytryptamine receptor 1A (Homo sapiens, UniProt P08908); assay: Displacement of [3H]8-OH-DPAT from recombinant human 5-HT1A receptor expressed in HeLa cell membranes after 30 mins by TopCount liquid scintillation counting method; format: cell-based
T4 sequence (P08908 whole entry): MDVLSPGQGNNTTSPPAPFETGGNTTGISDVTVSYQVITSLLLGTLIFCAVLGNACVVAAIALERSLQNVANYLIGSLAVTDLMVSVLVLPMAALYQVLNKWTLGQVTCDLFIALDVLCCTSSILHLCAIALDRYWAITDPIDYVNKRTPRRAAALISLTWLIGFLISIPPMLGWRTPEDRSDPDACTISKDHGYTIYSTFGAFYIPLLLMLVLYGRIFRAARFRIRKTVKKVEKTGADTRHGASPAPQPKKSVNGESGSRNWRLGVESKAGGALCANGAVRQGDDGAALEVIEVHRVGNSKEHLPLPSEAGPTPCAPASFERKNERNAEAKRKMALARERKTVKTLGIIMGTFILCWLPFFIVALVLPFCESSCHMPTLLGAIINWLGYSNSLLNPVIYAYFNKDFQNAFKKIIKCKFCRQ

[5] = molecular target: T5, 5-hydroxytryptamine receptor 1A (Homo sapiens) (UniProt P08908); assay: Agonist activity at recombinant human 5-HT1A receptor expressed in HeLa cell membranes assessed as induction of [35S]GTPgammaS binding up to 10 uM preincubated for 20 mins followed by [35S]GTPgammaS addition measured after 30 mins by liquid scintillation counting method relative to serotonin; format: functional
T5 sequence (whole entry): T4 sequence (P08908 whole entry)
Procedure, shortened: (§2)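 HeLa membranes with recombinant human 5-HT1A (50-70 µg protein) in 20 mM HEPES, 3 mM MgSO4, 120 mM NaCl, pH 7.4. Pre-incubated with 30 µM GDP and drug (0.01 nM–10 µM) for 20 min at 30 °C, then 200 pM [35S]GTPγS added for 30 min at 30 °C. Nonspecific binding defined with 10 µM GTPγS. Filtration and scintillation counting. Emax and pD2 taken from concentration–response fits.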

[6] = molecular target: T5, 5-hydroxytryptamine receptor 1A (Homo sapiens); assay: Agonist activity at recombinant human 5-HT1A receptor expressed in HeLa cell membranes assessed as induction of [35S]GTPgammaS binding preincubated for 20 mins followed by [35S]GTPgammaS addition measured after 30 mins by liquid scintillation counting method; format: functional; procedure, shortened: as §2
[7] = Cytotoxicity against human SH-SY5Y cells assessed as reduction in cell viability after 24 hrs by MTT assay; format: toxicity, cell-based
Procedure, shortened: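 SH-SY5Y cells in DMEM with 10% heat-inactivated FBS, 2 mM L-glutamine, penicillin/streptomycin, 37 °C, 5% CO2; seeded 10,000 cells/well and incubated overnight. Compounds added at 0.1-100 μM for 24 h at 37 °C. MTT (0.5% w/v) added for 3 h, cells lysed in DMSO/EtOH 1:1, absorbance at 570 nm. IC50 taken as the concentration giving 50% growth inhibition.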

[8] = Neuroprotective activity against oligomycin A-induced cell death in human SH-SY5Y cells assessed as increase in cell viability at 0.1 uM after 24 hrs by MTT assay; format: functional
Procedure, shortened: (§3)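 SH-SY5Y cells seeded at 10,000 cells/well and grown 24 h at 37 °C, 5% CO2. Then co-incubated 24 h with compound at 0.1 μM plus one insult: H2O2 195 μM, oligomycin A 30 μM or rotenone 75 μM. Viability read by MTT at 570 nm. Given as percent neuroprotection ± SD from three independent experiments.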

[9] = Neuroprotective activity against H2O2-induced cell death in human SH-SY5Y cells assessed as increase in cell viability at 1 uM after 24 hrs by MTT assay; format: functional
Procedure, shortened: (§4)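 SH-SY5Y cells seeded at 10,000 cells/well and grown 24 h at 37 °C, 5% CO2. Then co-incubated 24 h with compound at 1 μM plus one insult: H2O2 195 μM, oligomycin A 30 μM or rotenone 75 μM. Viability read by MTT at 570 nm. Given as percent neuroprotection ± SD from three independent experiments.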

[10] = Apparent permeability from apical to basolateral side in MDCK2-MDR1 cells at 75 uM after 120 mins by UV-Visible spectrophotometric method; format: ADME, cell-based, Canis lupus familiaris, MDCK-II; conditions: dog, MDCK-MDR1
Procedure, shortened: (§5)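 MDCKII-MDR1 cells seeded at 100,000 cells/cm² on Transwell inserts (0.4 µm pores); monolayers with TEER 800 Ohm cm² used. Equilibrated 30 min at 37 °C in pH 7.4 bicarbonate/glucose transport medium. Receiver sampled after 120 min at 37 °C, 5% CO2, quantified by UV-Vis. Papp calculated from acceptor/initial concentration. Triplicate wells, three experiments.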

[11] = Neuroprotective activity against H2O2-induced cell death in human SH-SY5Y cells assessed as increase in cell viability at 0.1 uM after 24 hrs by MTT assay; format: functional; procedure, shortened: as §3
[12] = Neuroprotective activity against rotenone-induced cell death in human SH-SY5Y cells assessed as increase in cell viability at 1 uM after 24 hrs by MTT assay; format: functional; procedure, shortened: as §4
[13] = Apparent permeability from basolateral to apical side in MDCK2-MDR1 cells at 75 uM after 120 mins by UV-Visible spectrophotometric method; format: ADME, cell-based, Canis lupus familiaris, MDCK-II; conditions: dog, MDCK-MDR1; procedure, shortened: as §5
[14] = Efflux ratio of apparent permeability from basolateral to apical over apical to basolateral side in MDCK2-MDR1 cells at 75 uM after 120 mins by UV-Visible spectrophotometric method; format: ADME, cell-based, Canis lupus familiaris; conditions: dog, MDCK-MDR1
Mus musculus = assay: Analgesic activity in Swiss CD1 mouse assessed reduction in formalin-induced inflammatory pain by measuring reduction in time spent in licking or biting formalin injected hind paw at 10 mg/kg, ip pretreated for 15 mins followed by formalin injection measured every 5 mins for 10 to 60 mins; format: functional, organism-based
Procedure, shortened: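 Male Swiss […] mice, 25-30 g. Dosed i.p. in saline with 10% DMSO (5 ml/kg) 15 min before 5% formalin (10 µl) into the right hind paw. […] 8-10 mice per group; mean ± SEM; two-way repeated-measures ANOVA with Bonferroni post hoc test; scored blind.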

[15] = Neuroprotective activity against rotenone-induced cell death in human SH-SY5Y cells assessed as increase in cell viability at 0.1 uM after 24 hrs by MTT assay; format: functional; procedure, shortened: as §3
[16] = Neuroprotective activity against oligomycin A-induced cell death in human SH-SY5Y cells assessed as increase in cell viability at 1 uM after 24 hrs by MTT assay; format: functional; procedure, shortened: as §4

| SMILES | Ki [1] [nM] | Ki [2] [nM] | Ki [3] [nM] | Ki [4] [nM] | pD2 [6] | further results |
| --- | --- | --- | --- | --- | --- | --- |
| c1ccc(OCCNCC2COC3(CCCCC3)O2)cc1 (stereo not given) | 977 | > 1000 | 550 |  |  |  |
| COc1ccccc1N1CCN(CC2CSC3(CCCCC3)O2)CC1 (stereo not given) | 191 | 57.5 | 38.9 | 5.01 |  |  |
| c1ccc(OCCNCC2CSC3(CCCCC3)O2)cc1 (stereo not given) | 437 | > 1000 | 214 | 22.9 |  |  |
| COc1cccc(OC)c1OCCNCC1COC2(CCCCC2)O1 (stereo not given) | > 1000 | > 1000 | 1780 |  |  |  |
| COc1ccccc1N1CCN(CC2CSC3(CCCCC3)S2)CC1 (stereo not given) | 407 | 200 | 100 | 3.02 | 8.61 | Emax [5]: 37% |
| COc1ccccc1OCCNCC1COC2(CCCCC2)O1 (stereo not given) | 389 | 229 | 95.5 |  |  |  |
| COc1ccccc1N1CCN(CCN2C(=O)CC3(CCCC3)CC2=O)CC1 |  |  |  |  | 9.27 |  |
| COc1ccccc1N1CCN(CC2COC3(CCCCC3)O2)CC1 (stereo not given) |  |  |  |  | 8.61 |  |
| CC[C@H]1/C=C/C=C/C[C@@H](C)[C@H](O)[C@@](C)(O)C(=O)[C@@H](C)[C@H](O)[C@@H](C)C(=O)[C@@H](C)[C@H](O)[C@@H](C)/C=C/C(=O)O[C@@H]2[C@H](C)[C@H](CC1)O[C@]1(CC[C@H](C)[C@H](C[C@@H](C)O)O1)[C@H]2C [OLIGOMYCIN] |  |  |  |  |  | IC50 at 24 h [7]: 29000 nM |
| OO [HYDROGEN PEROXIDE] |  |  |  |  |  | IC50 at 24 h [7]: 195000 nM |
| C=C(C)[C@H]1Cc2c(ccc3c2O[C@@H]2COc4cc(OC)c(OC)cc4[C@@H]2C3=O)O1 [ROTENONE] |  |  |  |  |  | IC50 at 24 h [7]: 74100 nM |
| COc1ccccc1OCCNCC1CSC2(CCCCC2)O1 (stereo not given) | 219 | 269 | 32.4 | 2.24 |  |  |
| c1ccc(OCCNCC2CSC3(CCCCC3)S2)cc1 (stereo not given) | 550 | > 1000 | 123 | 1.55 | 8.27 | Emax [5]: 85% |
| COc1ccccc1OCCNCC1CSC2(CCCCC2)S1 (stereo not given) | 195 | 186 | 34.7 | 0.933 | 9.58 | Activity [8]: 81%; IC50 at 24 h [7]: 51000 nM; Activity [9]: 66%; Emax [5]: 74%; Papp A→B at 2 h, 75 µM [10]: 11.1 ×10⁻⁶ cm/s; Activity [11]: 83%; Activity [12]: 66%; Papp B→A at 2 h, 75 µM [13]: 10.9 ×10⁻⁶ cm/s; efflux ratio at 2 h, 75 µM [14]: 0.98; Activity (Mus musculus): Active; Activity [15]: 62%; Activity [16]: 86% |
